From PMC8301581 (Clinical and Translational Science, 2021)
Structures can show the parent of a compound that is named as a salt.

Legend:
SORORIN [1] = test: Western blot of SORORIN protein level; format: cell-based, human; conditions: CEM, G2 synchronized cells, highest concentration of DIP 10 µM
[2] = test system: phospho‐histone H3 (Ser10); test: Western blot of phospho‐histone H3; format: cell-based, human; conditions: CEM, vincristine 2 nM for 24 h with increasing concentrations of DIP
[3] = In vivo pharmacokinetic studies in mice; conditions: for total plasma concentrations: mice, VCR 0.1 mg/kg intraperitoneal and DIP 200 mg/kg p.o.; for clearance: male, C57BL/6, mouse, plasma, intraperitoneal
SORORIN [4] = test: Western blot of SORORIN protein level; format: cell-based, human; conditions: NALM6, G2 synchronized cells, highest concentration of DIP 10 µM
[5] = clinical studies; cited from earlier work
hiPSC‐derived neurons [6] = format: cell-based, human; conditions: 72 h, negative α = antagonism
Method in brief: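 Human iPSC-derived peripheral neurons (>90% pure; βIII-tubulin, MAP-2, peripherin and vGLUT2 positive; three lots) were kept per the supplier's protocol. Viability was read as ATP by CellTiter-Glo 2.0 at 72 h after drug treatment. Combination responses were fitted by modified response surface modeling. α is the interaction term versus the additive model: positive means synergy, negative means antagonism.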

CEM = format: cell-based, human; conditions: CEM ALL cell line; α greater than zero = synergy, less than zero = antagonism
Method in brief: (§1)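 Cells were grown in RPMI-1640 with 2 mM glutamine and 10% FBS at 37°C, 5% CO₂, and were STR-authenticated and mycoplasma-negative. Mid-log-phase cells were exposed to serial dilutions of the drugs, alone or combined, then read by a modified MTT assay after 3 days. Interaction α (positive = synergy, negative = antagonism) was estimated by modified response surface modeling relative to additivity.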

[7] = test system: phospho‐histone H3 (Ser10); test: Western blot of phospho‐histone H3; format: cell-based, human; conditions: NALM6, vincristine 2 nM for 24 h with increasing concentrations of DIP
C57BL/6 J mice = test: Mouse neurotoxicity assessment: mechanical allodynia; format: in vivo
hiPSC‐derived neurons [8] = format: cell-based, human; conditions: negative α = antagonism
Method in brief: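 After drug treatment, hiPSC-derived neurons were stained with 5 µg/ml Hoechst 33342 and 10 µg/ml Calcein AM for 10 min at room temperature. Cells were imaged at 10×, with at least 1000 cells per condition in each of five independent experiments. Per-cell values were collected for total neurite outgrowth, number of processes and number of branches. Combination α came from response surface modeling against an additive model.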

NALM6 = format: cell-based, human; conditions: NALM6 ALL cell line; α greater than zero = synergy, less than zero = antagonism
Method in brief: as §1

[9] = cited from earlier work
CEM leukemia cells = test: Survival of NSG mice inoculated with human CEM leukemia cells; format: in vivo; conditions: once a week, 0.3mg/kg vincristine, p value <0.001

| SMILES | SORORIN protein levels (SORORIN [1]) | phospho‐histone H3 (Ser10) levels [2] | total plasma concentrations [3] | SORORIN protein levels (SORORIN [4]) | plasma concentrations reported clinically [5] | Viability α (drug‐drug interaction between vincristine and second drug) (hiPSC‐derived neurons [6]) | CEM α (drug‐drug interaction between vincristine and second drug) (CEM) | phospho‐histone H3 (Ser10) levels [7] | paw withdrawal response, DIP administered with VCR versus VCR alone (C57BL/6 J mice; mice, DIP oral gavage with VCR intraperitoneal, day 1 to day 10) | Branches α (drug‐drug interaction between vincristine and second drug) (hiPSC‐derived neurons [8]) | Outgrowth α (drug‐drug interaction between vincristine and second drug) (hiPSC‐derived neurons [8]) | Processes α (drug‐drug interaction between vincristine and second drug) (hiPSC‐derived neurons [8]) | NALM6 α (drug‐drug interaction between vincristine and second drug) (NALM6) | clearance [3] [mL/min/kg] | clearance ([3]; 0.1 mg/kg) [mL/min/kg] | plasma protein binding [9] | paw withdrawal responses (C57BL/6 J mice; mice receiving VCR alone) | survival of mice, VCR and vehicle versus controls (CEM leukemia cells) |
| --- | --- | --- | --- | --- | --- | --- | --- | --- | --- | --- | --- | --- | --- | --- | --- | --- | --- | --- |
| OCCN(CCO)c1nc(N2CCCCC2)c2nc(N(CCO)CCO)nc(N3CCCCC3)c2n1 [Dipyridamole] | lowest level of SORORIN protein | dose‐dependent increase | ≤ 5000 ng/mL | lowest level of SORORIN protein | ≤ 6000 ng/mL | −3.7 | 11.6 | dose‐dependent increase | significantly lowered | −3.43 | −1.98 | −1.75 | 4.45 |  |  |  |  |  |
| OCCOCCN1CCN(C2=Nc3ccccc3Sc3ccccc32)CC1 [Quetiapine fumarate] |  |  |  |  |  | −0.007 | 0.787 |  |  | −2.29 | −1.67 | −1.25 | 2.33 |  |  |  |  |  |
| CCOC(=O)c1ccc(C#Cc2ccc3c(c2)C(C)(C)CCS3)nc1 [Tazarotene] |  |  |  |  |  | −0.72 | 0.945 |  |  | −1.16 | −1.63 | −1.59 | 1.42 |  |  |  |  |  |
| CC[C@]1(O)C[C@H]2CN(CCc3c([nH]c4ccccc34)[C@@](C(=O)OC)(c3cc4c(cc3OC)N(C=O)[C@H]3[C@@](O)(C(=O)OC)[C@H](OC(C)=O)[C@]5(CC)C=CCN6CC[C@]43[C@@H]65)C2)C1 [VCR, Vincristine] |  |  | up to 10 ng/ml |  | up to 31.2 ng/ml |  |  |  |  |  |  |  |  | 81.3 | 99.3 | around 75% | significant increase | significantly prolonged survival |
